# Results gathered from unrelated publications.
# Protocols differ between the studies behind these lines.
# Cell line: MCF-10A
# Effect on: cell growth or viability
Structure (SMILES),method,time,IC50
CN(C)C(=S)[N-]N=C(c1ccccn1)c1ccccn1.[O]=[V+]=[O],MTT,48 h,19.2 µM
CCOC(=O)c1c(C)nc2ccc(-c3ccc(F)cc3)cc2c1O,MTT,48 h,> 100 µM
Cc1ccc(S(=O)(=O)n2cc(/C=N/NC(=O)c3ccc(C)c(F)c3)c3ccccc32)cc1,MTT,48 h,> 50 µM
CC(=O)O[C@H]1C(=O)[C@@]2(C)[C@H]([C@H](OC(=O)c3ccccc3)[C@]3(O)C[C@H](OC(=O)[C@H](O)[C@@H](NC(=O)c4ccccc4)c4ccccc4)C(C)=C1C3(C)C)[C@]1(OC(C)=O)CO[C@@H]1C[C@@H]2O,MTT,48 h,> 100 µM
CCOC(=O)c1c(C)nc2ccc(-c3ccc(OCc4ccccc4)c(F)c3)cc2c1O,MTT,48 h,> 100 µM
COc1ccc(C(=O)N/N=C/c2cn(S(=O)(=O)c3ccc(C)cc3)c3ccccc23)cc1,MTT,48 h,> 50 µM
CC(C)Cc1ccc([C@H](C)C(=O)O)cc1,SRB,72 h,435 µM
CO[C@H]1[C@H](O[C@H]([C@H]2O[C@@H](n3ccc(=O)[nH]c3=O)[C@H](O)[C@@H]2O)[C@H](NCCCNC(=O)[C@@H](NC(=O)[C@@H](NC(=O)N[C@H](C(=O)O)C(C)C)[C@@H]2CCN=C(N)N2)[C@@H](O)C(C)C)C(=O)O)O[C@H](CN)[C@H]1O,WST-1,,> 35 µM
CCOC(=O)c1c(C)nc2ccc(-c3ccc(F)c(F)c3)cc2c1O,MTT,48 h,> 100 µM
Cc1ccc(S(=O)(=O)n2cc(/C=N/NC(=O)c3cccc4ccccc34)c3ccccc32)cc1,MTT,48 h,> 50 µM
CO[C@H]1[C@H](O[C@H]([C@H]2O[C@@H](n3ccc(=O)[nH]c3=O)[C@H](O)[C@@H]2O)[C@H](NCCCNC(=O)[C@@H](NC(=O)[C@@H](NC(=O)N[C@H](C(=O)O)C(C)C)[C@@H]2CCN=C(N)N2)[C@@H](OC(=O)CCCCCCCCCCCCN(O)C(=N)N)C(C)C)C(=O)O)O[C@H](CN)[C@H]1O,WST-1,,> 35 µM
